Measured values as given in ChEMBL document CHEMBL1143602, “Evaluation of 8-arylsulfanyl, 8-arylsulfoxyl, and 8-arylsulfonyl adenine derivatives as inhibitors of the heat shock protein 90” (J Med Chem, 2005).
Several values for one entry are separate records, joined by “and”; a condition that tells them apart may be missing. Equal values may be shown once.

What was measured:
Heat shock protein HSP90 = Heat shock protein HSP90 (Homo sapiens, UniProt P07900+P08238); assay: Inhibition of Hsp90 protein as degradation of HER2 kinase in SKBr3 cells; format: functional, cell-based
SK-BR-3 = assay: Inhibitory concentration against SKBr3 cell line; format: functional, cell-based; conditions: Homo sapiens
How it was run: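 Sulforhodamine B growth assay in SKBr3 cells grown in DME:F12 with 10% FBS at 37 °C, 5% CO2, attached overnight. Drug or DMSO was added in triplicate and serially diluted 1:1. Cells were grown 72 h, fixed with TCA and stained with 0.4% SRB.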

[1] = target: Heat shock protein HSP 90-alpha (Mus musculus, UniProt P07901); assay: Displacement of 5 nM GM-BODIPY from mouse heat shock protein HSP90-alpha
RPTEC [2] = assay: Selective inhibition for renal proximal tubular epithelial cells (RPTEC) to that of SKBr3 cells; format: functional, Homo sapiens
[3] = target: T1, Heat shock protein HSP 90-alpha (Homo sapiens, UniProt P07900); assay: Effective concentration of compound against heat shock protein HSP90 determined in normal lung cells
[4] = target: T1, Heat shock protein HSP 90-alpha; assay: Effective concentration of compound against heat shock protein HSP90 determined in normal brain cells
[5] = target: T1, Heat shock protein HSP 90-alpha; assay: Effective concentration of compound against heat shock protein HSP90 determined in normal heart cells
[6] = target: T1, Heat shock protein HSP 90-alpha; assay: Effective concentration against heat shock protein HSP90-alpha in SKBr3 cells; format: functional, cell-based
RPTEC [7] = assay: Inhibitory concentration of compound against human renal proximal tubular epithelial cells (RPTEC) was determined; format: functional, cell-based
How it was run: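 Pre-seeded normal human renal proximal tubular epithelial cells were equilibrated 3 h at 37 °C, 5% CO2, then given fresh medium. Cells were treated with drug or DMSO for 72 h.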

[8] = target: T1, Heat shock protein HSP 90-alpha; assay: Effective concentration against heat shock protein HSP90-alpha in MDA-MB-468 cells; format: functional, cell-based

Row | IC50 (Heat shock protein HSP90) [µM] | IC50 (SK-BR-3) [µM] | EC50 [1] [µM] | EC50 [6] | IC50 (RPTEC [7]) [µM] | EC50 [8] [µM] | SMILES | Selectivity (RPTEC [2]) | EC50 [3] [µM] | EC50 [4] [µM] | EC50 [5] [µM]
1 | 70.3 | 63.4 | 3.5 |  |  |  | COc1cccc([S+]([O-])c2nc3c(N)ncnc3n2CCOC(C)C)c1 (configuration not stated) |  |  |  | 
2 | > 400 | 108 | 34.9 |  |  |  | C#CCCCn1c(Sc2ccccc2OC)nc2c(N)ncnc21 |  |  |  | 
3 | 47.8 | 36 | 15.4 |  |  |  | Nc1[nH]cnc2nc(Sc3cc(Cl)c(Cl)cc3Cl)nc1-2 |  |  |  | 
4 | > 100 | 34.4 | 10.6 |  |  |  | C#CCCCn1c(Sc2cc(C)cc(C)c2)nc2c(N)ncnc21 |  |  |  | 
5 | 53.7 | 37.7 | 4.6 |  |  |  | CCCCn1c(Sc2cccc(OC)c2)nc2c(N)ncnc21 |  |  |  | 
6 | 10.5 | 16.8 |  | 1.6 µM |  | 1.4 | C#CCCCn1c(Cc2cc(OC)c(OC)c(OC)c2)nc2c(N)nc(F)nc21 |  |  |  | 
7 | 28.7 | 71.1 |  | 5.1 µM and 3.6 µM | > 200 | 5.8 | COc1cc(Cc2nc3c(N)ncnc3n2CCOC(C)C)cc(OC)c1OC | >100 |  |  | 
8 | 170 | 57.6 | > 50 |  |  |  | COc1cccc(S(=O)(=O)c2nc3c(N)ncnc3n2CCOC(C)C)c1 |  |  |  | 
9 | 58.3 | 16.1 | 5 |  |  |  | COc1cc(Sc2nc3c(N)ncnc3n2CCOC(C)C)c(Cl)cc1Cl |  |  |  | 
10 | > 150 | > 150 | 2.7 |  |  |  | C#CCCCn1c(Sc2ccc(C(C)=O)cc2)nc2c(N)ncnc21 |  |  |  | 
11 | 147 | 467 | 13.4 |  |  |  | C#CCCCn1c(Sc2cc(C)ccc2C)nc2c(N)ncnc21 |  |  |  | 
12 | 122 | 190 | 85.1 |  |  |  | Nc1ncnc2[nH]c(Sc3cc(Cl)ccc3Cl)nc12 |  |  |  | 
13 | 26.5 | 44.1 | 2.1 |  |  |  | C#CCCCn1c(Sc2cc(Cl)ccc2Cl)nc2c(N)ncnc21 |  |  |  | 
14 | 35.9 | 21.5 | 3.7 |  |  |  | C#CCCCn1c(Sc2cc(C(F)(F)F)ccc2Cl)nc2c(N)ncnc21 |  |  |  | 
15 | 311 | 121 | > 100 |  |  |  | C#CCCCn1c(Sc2ccc(-n3cccc3)cc2)nc2c(N)ncnc21 |  |  |  | 
16 | 355 | > 500 | 37.5 |  |  |  | C#CCCCn1c(Sc2ccc(Cl)cc2Cl)nc2c(N)ncnc21 |  |  |  | 
17 | 0.3 | 0.2 | 0.03 | 0.02 µM | 4.1 |  | C#CCCCn1c(Sc2cc3c(cc2Br)OCO3)nc2c(N)ncnc21 | 20.5 | 14.7 | 40.2 | 65.3
18 | 43.9 | 66.2 | 2.3 |  |  |  | COc1cc([S+]([O-])c2nc3c(N)ncnc3n2CCOC(C)C)cc(OC)c1OC (configuration not stated) |  |  |  | 
19 | 13.8 | 10.1 | 2.1 |  |  |  | COc1c(Cl)c(Sc2nc3c(N)ncnc3n2CCOC(C)C)c(Cl)c(OC)c1OC |  |  |  | 
20 | 75 | 41.4 | 19.1 |  |  |  | C#CCCCn1c(Sc2ccc(OC)cc2)nc2c(N)ncnc21 |  |  |  | 
21 | 97 | 86 | 5.6 |  |  |  | C#CCCCn1c(Sc2ccccc2OC(F)(F)F)nc2c(N)ncnc21 |  |  |  | 
22 | > 150 | > 150 | 2 |  |  |  | C#CCCCn1c(Sc2ccc(OC)cc2OC)nc2c(N)ncnc21 |  |  |  | 
23 | 125 | 57.2 | > 50 |  |  |  | CCCCn1c(S(=O)(=O)c2cccc(OC)c2)nc2c(N)ncnc21 |  |  |  | 
24 | 314 | 130 | 90.7 |  |  |  | Nc1[nH]cnc2nc(Sc3cc(C(F)(F)F)ccc3Cl)nc1-2 |  |  |  | 
25 |  | 31.8 | 8.6 |  |  |  | C#CCCCn1c(Sc2ccc(C)cc2C)nc2c(N)ncnc21 |  |  |  | 
26 | 44.7 | 30.2 | 3.4 |  |  |  | C#CCCCn1c(Sc2ccc(Cl)cc2)nc2c(N)ncnc21 |  |  |  | 
27 | 157 | 41.2 | > 50 |  |  |  | C#CCCCn1c(S(=O)(=O)c2cccc(OC)c2)nc2c(N)ncnc21 |  |  |  | 
28 | 23.5 | 41.2 | 2.5 |  |  |  | COc1cc(Sc2nc3c(N)nc(F)nc3n2CCOC(C)C)cc(OC)c1OC |  |  |  | 

Row | SMILES | IC50 (Heat shock protein HSP90) [µM] | IC50 (SK-BR-3) [µM] | EC50 [1] [µM] | EC50 [6] | IC50 (RPTEC [7]) [µM] | EC50 [8] [µM] | Selectivity (RPTEC [2]) | EC50 [3] [µM] | EC50 [4] [µM] | EC50 [5] [µM]
29 | C#CCCCn1c(Sc2cc(OC)ccc2OC)nc2c(N)ncnc21 | 3.2 | 1.9 | 0.19 | 0.16 µM | 31.4 |  | 16.5 | > 75 | 30.5 | 66.3
